Screening data from PubChem BioAssay.
Neddyl block: inhibitors of human cullin neddylation; TR-FRET cullin neddylation, biochemical; calls only at 25 µM; 0.58% of 360,000 active; in the data active means inhibition above about 36%
procasp7 counter: counter-screen: procaspase-7 (human) activation; recombinant procaspase-7, Ac-DEVD-pNA absorbance 405 nm; D23A/D198A/D206A triple mutant, cannot self-cleave; scale: DMSO 0, 5 µM enzyme 100; AID 463210; activation, % at 8.5 µM; 0.093% of 330,000 active;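 active means percent activation above the screen-wide mean plus 3 SD, cut at about 25% in these data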
Target sequence (P55210 whole entry D23A/D198A/D206A): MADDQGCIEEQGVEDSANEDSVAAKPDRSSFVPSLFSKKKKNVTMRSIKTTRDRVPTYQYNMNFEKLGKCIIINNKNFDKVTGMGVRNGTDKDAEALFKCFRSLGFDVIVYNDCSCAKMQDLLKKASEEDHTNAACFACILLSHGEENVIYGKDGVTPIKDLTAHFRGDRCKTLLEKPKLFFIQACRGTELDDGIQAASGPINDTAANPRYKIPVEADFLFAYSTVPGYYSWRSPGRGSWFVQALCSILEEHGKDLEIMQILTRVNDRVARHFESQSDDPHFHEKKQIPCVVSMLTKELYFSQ
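System: Uncleavable procaspase-7 mutant enzyme; Amount: 2 µM procaspase-7 mutant as dispensed; Schedule: 1 h compound preincubation, 2 h substrate cleavage, 25 °C; Measured by: 405 nm absorbance of p-nitroaniline; Evaluation: percent activation from buffer-corrected 0–120 min absorbance change; Control set: low DMSO alone, high DMSO plus 5 µM PC-7.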
PolyA inhibitor: inhibitors of polyadenylation in S. cerevisiae | S. cerevisiae SKY197-pL101 polyadenylation reporter, beta-gal luminescence; efflux-impaired pdr1/pdr3 knockout yeast; score 100 = 6 SD above DMSO | activity score, % at 12 µM | 0.02% of 300,000 active | AID 1875;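 active means lowest replicate activity score at least 50, where 100 means six control SD above control mean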;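 further: yeast exposed to compound for 9 h at 30 °C; higher score means more reporter readthrough which indicates perturbed polyadenylation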
VIM-2 inhibitor: blocks Pseudomonas aeruginosa VIM-2 metallo-beta-lactamase. purified VIM-2, nitrocefin hydrolysis, epi-absorbance fluorescence. inhibition, % at 5.6 µM. 0.89% of 290,000 active. AID 1527;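 active means inhibition above the mean of all tested compounds plus 3 SD, cutoff set per screening run, cut at about 7.5% in these data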;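 further: red hydrolysis product quenches plate fluorescence so inhibitors raise well fluorescence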
IMP-1 inhibitor: inhibitors of Pseudomonas aeruginosa IMP-1 metallo-beta-lactamase | 0.45% of 290,000 active | inhibition, % at 5.6 µM | AID 1556 | purified IMP-1, nitrocefin hydrolysis, epi-absorbance fluorescence;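 active means inhibition above the mean plus 3 SD of all compounds in the same screening run, cut at about 4.5% in these data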
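Assay system: purified IMP-1; Quantity: IMP-1 0.2 nM before substrate addition; Medium: HEPES buffer pH 7.1 with ZnSO4 and Brij 35; Incubation: 15 min enzyme–compound preincubation, then 25 min nitrocefin reaction, 25 °C; Signal: fluorescence quenching readout, ex 480/em 530 nm; Controls: DMSO with and without IMP-1; Repeats: singlicate testing.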
procasp3 activ: activators of human procaspase-3 | recombinant procaspase-3 D3A, Ac-DEVD-pNA absorbance 405 nm | activation, % at 8.5 µM | 0.11% of 330,000 active | AID 463141;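 active means activation above the mean of all tested compounds plus 3 SD, cut at about 21% in these data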
Target sequence (P42574 whole entry D9A/D28A/D175A): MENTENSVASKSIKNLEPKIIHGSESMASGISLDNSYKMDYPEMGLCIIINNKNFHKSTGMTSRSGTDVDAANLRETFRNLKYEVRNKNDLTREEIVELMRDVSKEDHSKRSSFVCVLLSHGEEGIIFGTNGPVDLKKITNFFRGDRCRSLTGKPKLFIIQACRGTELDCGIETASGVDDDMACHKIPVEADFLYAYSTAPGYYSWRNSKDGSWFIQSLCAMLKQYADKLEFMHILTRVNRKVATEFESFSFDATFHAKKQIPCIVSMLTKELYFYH
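assay system = Procaspase-3 D3A mutant | signal = absorbance at 405 nm, 0 and 120 min | times = 1 h preincubation plus 2 h reaction at 25 °C | repeats = single replicate | read-out = % activation between DMSO and enzyme-spiked controls | medium = Zinc-free HEPES saline buffer with Triton X-100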
Neddyl conf: confirmation of human cullin neddylation inhibitors | 13% of 1,800 active | shares compounds with Neddyl block | calls only at 25 µM | TR-FRET cullin neddylation biochemical assay; in the data active means inhibition above about 40%;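 further: neddylation substrate is the cullin 1 ring ligase complex with SKP2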
Hits are given with their value; – = inactive; · = no result given; + = active, no number. Most compounds without a hit are left out; they make up all but 1.7% or so of the library.

SMILES | Neddyl block | procasp7 counter | PolyA inhibitor | VIM-2 inhibitor | IMP-1 inhibitor | procasp3 activ | Neddyl conf
C/C(O)=C(/N=O)C(=O)Nc1ccccc1 | – | – | – | – | – | – | ·
O=C(O)c1ccc(S(=O)(=O)c2ccc3c(c2)C(=O)N(NC(=O)c2ccncc2)C3=O)cc1 | – | – | – | – | – | – | ·
Cc1ccn2cc(-c3cccc(NS(C)(=O)=O)c3)nc2c1 | + | – | – | – | – | – | –
COC(=O)c1ccc2nc(-c3cccc(Br)c3)c(Cc3ccccc3OC)n2c1 | – | · | · | · | · | · | ·
COc1ccc(-c2cc(C(=O)N(C)CC(=O)Nc3ccccc3C(F)(F)F)c3ccccc3n2)cc1OC | – | · | · | · | · | · | ·
O=C(CSc1cccc2cccnc12)N/N=C/c1cccc(O)c1 | + | – | – | – | – | – | –
COc1cccc(/C=C/C(=O)OCC(=O)Nc2cccc(S(=O)(=O)NC3=NCCCCC3)c2)c1 | + | – | · | · | · | – | ·
CCN(C(=O)c1cnc(OC)cc1C(F)(F)F)c1ccc(Cl)cc1Cl | – | – | – | – | – | – | ·
Cc1cccc(NS(=O)(=O)c2ccc(Cl)cc2)n1 | – | – | – | – | – | – | ·
Cc1nnc(SCc2cc(=O)oc3cc(O)ccc23)n1Cc1ccccc1 | + | – | – | – | – | – | –
Cn1cnnc1SCC(=O)c1cc2ccccc2o1 | – | – | – | – | – | – | ·
CC1(C)Cc2c(sc3nc(-c4cccs4)n(N)c(=O)c23)CO1 | + | – | – | – | – | – | –
COc1c(Cl)cccc1-c1cn2ccc(C)cc2n1 | + | – | – | – | – | – | –
CC(=O)Oc1c(-c2ccco2)oc2ccccc2c1=O | + | – | – | – | – | – | ·
CC(C)(C)C(=O)NC(=C(Cl)Cl)P(=O)(O)O | – | – | · | 10 | – | – | ·
COc1ccc(OC)c(NC(=O)c2c3c(nc4ccccc24)CCC3)c1 | – | – | – | – | – | – | ·
CCc1cc(=O)oc2c(C)c(OC(C)C(=O)NCCCN3CCOCC3)ccc12 (stereo unspecified) | – | – | – | – | – | – | ·
CN1C2C=C3C(C#N)=C(N)C(C#N)(C#N)[C@@H](c4ccsc4)[C@@H]3C1CC2 (stereo partly specified) | · | – | – | – | – | – | ·
COc1ccc(Nc2nc(-c3ccncc3)nc3ccccc23)cc1 | + | – | – | 11.0 | – | – | –
N#CCn1c2ccccc2c2nc3ccccc3nc21 | + | – | – | – | – | – | –
COc1cccc(/C=C/C(=O)OCC(=O)Nc2nnc(-c3ccccc3)o2)c1 | + | – | – | · | · | – | –
CCCCC(NC(=O)Cc1c(C)c2cc3c(-c4ccccc4)coc3c(C)c2oc1=O)C(=O)O (stereo unspecified) | – | – | – | 8.5 | – | – | ·
N#CCCN(C(=O)Nc1ccc(Cl)cc1)c1ccccc1 | – | – | – | – | – | – | ·
COc1ccccc1OCC(=O)Nc1ccc(CSc2ccccc2)cc1C | – | – | – | – | – | – | ·
COc1ccc(CNC(=O)C2CCCN(S(=O)(=O)N3CCC(C)CC3)C2)c(OC)c1 (stereo unspecified) | – | – | – | – | – | – | ·
SMILES | Neddyl block | procasp7 counter | PolyA inhibitor | VIM-2 inhibitor | IMP-1 inhibitor | procasp3 activ | Neddyl conf
C=CCOc1ccccc1/C=c1\sc2nc(=O)c(C)nn2c1=O | – | – | · | – | 9.2 | – | ·
CCNC(=S)N1CCC(NC(=O)c2ccco2)CC1 | – | – | – | – | – | – | ·
CC(C)(C)NC(=O)C(c1ccccc1)n1c(=O)c(-c2ccco2)nc2ccccc21 (stereo unspecified) | – | · | · | · | · | · | ·
Cc1c(C)c2ccc(OC(C)C(=O)NCCCN3CCOCC3)c(C)c2oc1=O (stereo unspecified) | + | – | – | 8.6 | – | – | –
Cc1ccc(NS(=O)(=O)c2cccs2)nc1 | + | – | – | – | – | – | –
Cc1c(Cc2ccccc2)c(=O)oc2c(C)c(OCc3nn[nH]n3)ccc12 | + | – | · | – | – | – | –
N[C@@H](C(=O)N[C@@H]1C(=O)N2C(C(=O)O)=C(Cl)CS[C@H]12)c1ccccc1 | – | – | – | – | – | – | ·
Cc1cccc(S(=O)Cc2ccc(C(=O)N3CCOCC3)o2)c1 (stereo unspecified) | – | – | – | – | – | – | ·
COC(=O)CCC(=O)OC1(C)C(=O)C=C2C=C(C3CC3)N(c3cccc(C#N)c3)C=C2C1=O (stereo unspecified) | + | – | – | · | · | – | –
Cc1c(C)c2ccc(OC(C)C(=O)NCCN3CCOCC3)c(C)c2oc1=O (stereo unspecified) | + | – | – | – | – | – | –
CC(=O)Oc1cccc(C(=O)Nc2cccc(C(=O)Nc3ccccc3C(=O)O)c2)c1 | – | – | – | – | – | – | ·
CCN(CC)c1ccc2nc3ccccc3[n+](CC)c2c1 | – | – | – | 11 | – | – | ·
CCC(C)NC(=O)c1ccc2nc(-c3ccc(OC)c(OC)c3)c(-c3ccc(OC)c(OC)c3)nc2c1 (stereo unspecified) | – | – | – | – | – | – | ·
COCCOC(=O)c1cc(C(=O)c2cc(F)ccc2O)coc1=N | + | – | – | – | – | – | –
COc1ccc(C(=O)c2ccc(Cl)c([N+](=O)[O-])c2)cc1 | – | – | – | – | – | – | ·
CCCCNC(=O)Cc1c(O)c2ccccc2[nH]c1=O | – | – | – | – | – | – | ·
CN(C)c1cccc(C(=O)OCC(=O)N2CCc3ccccc3C2)c1 | + | – | – | – | – | – | –
COc1ccc(Nc2c3c(nc4ccccc24)CCC3)cc1 | – | – | – | – | – | – | ·
Cc1cc(/C=N/NC(=O)c2cccs2)c(C)n1-c1ccccc1 | + | – | – | – | – | – | ·
Cc1cccc(-c2nc(NCCCN3CCOCC3)c3ccccc3n2)c1 | – | – | – | 7.7 | – | – | ·
CN(C)CCCNc1nc(-c2ccc(Cl)cc2)nc2ccccc12 | – | – | – | – | – | – | ·
Cc1ccc(O)c(N=Cc2cc(Cc3ccccc3)cc([N+](=O)[O-])c2O)c1 | – | · | – | – | 11 | · | ·
